The values below come from PubChem BioAssay AID504667 (Broad Institute, 2011).

“And” between values parts separate entries of the source, which are not always exact repeats. Identical values can stand only once. Results filed as inconclusive are left out. The source made the active and inactive calls.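 Rule for the calls: active = signal drops with a fitted half-maximal dose within ten times the top tested dose, in every replicate test; inconclusive = replicate tests disagree, or flat partial drop, or poor fit; inactive = the rest, including effects in the wrong direction.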

A short description of assay [1]: HMLE_shECad viability reduction – cell-based, CellTiter-Glo luminescence, dry powder, set 6, dose response (AID 504667). Particulars: HMLE_shECad viability, CellTiter-Glo luminescence, 72 h. In short, it runs like this:
(§1)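 Measured by: CellTiter-Glo ATP luminescence, reagent diluted 1:3 in PBS, 12 min / System: HMLE_shECad cells, stable E-cadherin knockdown, EMT-induced, CSC-like / Schedule: ≥4 h cell attachment, ~72 h compound exposure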

Assay [2] deals with HMLE_shECad viability, CellTiter-Glo luminescence, 72 h. Described as above. An outline of the steps: as §1

As to `CCN(CC)C(=O)c1ccc(COc2ccccc2)o1`, the activity change, negative = inhibition in assay [1] (at 19.5 µM (top of the series)) is -1.82% (inactive).

Consider `CC(C)c1ccc(/C=C/C(=O)NC2=NCCS2)cc1`, for which the AC50 in assay [2] is 3.23 µM.

For `O=C(Nc1nc2cc(F)ccc2s1)c1ccc(COc2ccccc2)o1`, the activity change, negative = inhibition in assay [1] (at 30 µM (top of the series)) is -21.2% (inactive).

As to `Cc1csc(NC(=O)c2ccc(COc3ccccc3S(C)(=O)=O)o2)n1`, the AC50 in assay [2] is 20.9 µM.

With `COCc1ccc(C(=O)Nc2nc(C)cs2)o1`, in assay [1] (at 19.5 µM (top of the series)), the activity change, negative = inhibition was -7.05% (inactive).

For the compound `CCOc1cccc(OCc2ccc(C(=O)Nc3nc(C)cs3)o2)c1`, the AC50 in assay [2] was 0.896 µM.

With `Cc1csc(NC(=O)c2ccc(COc3cccc(Oc4ccccc4)c3)o2)n1`, in assay [2], the AC50 was 0.388 µM.

As for `Cc1cc(Br)ccc1OCC(=O)N/N=C/c1ccc[nH]1`, in assay [2], the AC50 was 3.22 µM.

On to `Cc1csc(NC(=O)c2ccc(COc3cccc(Cl)c3)o2)n1`, for which, in assay [2], the AC50 is 0.5 µM.

Take `COc1ccc2nc(NC(=O)c3ccc(COc4ccccc4)o3)sc2c1`: the activity change, negative = inhibition in assay [1] (at 30 µM (top of the series)) is -14.7% (inactive).

On to `Cc1ccc(OCc2ccc(C(=O)Nc3nc(C)cs3)o2)cc1`, for which the AC50 in assay [2] was 2.04 µM.

For the compound `Cc1csc(NC(=O)c2ccc(COc3cccc(OC(F)(F)F)c3)o2)n1`, the AC50 in assay [2] is 0.162 µM.

In the case of `Cc1cccc(OCc2ccc(C(=O)Nc3nc(C)cs3)o2)c1`, the AC50 in assay [2] was 0.123 µM and 0.596 µM.

As for `Cc1csc(NC(=O)c2cocc2COc2ccccc2)n1`, the activity change, negative = inhibition in assay [1] (at 30 µM (top of the series)) was -3.35% (inactive).

As for `O=C(COc1c(Cl)cc(Cl)cc1Cl)N/N=C/c1ccc[nH]1`, the AC50 in assay [2] was 1.51 µM.

In the case of `N#Cc1csc(NC(=O)c2ccc(COc3ccccc3)o2)n1`, the AC50 in assay [2] is 13.7 µM.

As for `Cc1cc(C)c(OCC(=O)N/N=C/c2ccc[nH]2)c(C)c1`, in assay [2], the AC50 was 4.45 µM.

For `COc1ccc(/C=C/C(=O)NC2=NCCS2)c(OC)c1`, in assay [2], the AC50 was 10.4 µM.

For the compound `Cc1csc(NC(=O)c2ccc(COc3ccccn3)o2)n1`, the AC50 in assay [2] is 9.4 µM.

Regarding `CC(C)c1ccc(/C=C/C(=O)N(C)C2=NCCS2)cc1`, the AC50 in assay [2] was 20.9 µM.

On to `CNC(=O)c1csc(NC(=O)c2ccc(COc3ccccc3)o2)n1`, for which the activity change, negative = inhibition in assay [1] (at 19.5 µM (top of the series)) is -0.72% (inactive).

For the compound `Cc1csc(NCc2ccc(COc3ccccc3)o2)n1`, in assay [2], the AC50 was 28.8 µM.

Turning to `COc1ccc(OCc2ccc(C(=O)Nc3nc(C)cs3)o2)c(F)c1`, the AC50 in assay [2] is 3.35 µM.

As to `Cc1csc(NC(=O)c2ccc(COc3ccccc3)o2)n1`, in assay [2], the AC50 is 1.05 µM.

Turning to `Cc1csc(NC(=O)c2ccc(COC(C)(C)C)o2)n1`, the activity change, negative = inhibition in assay [1] (at 19.5 µM (top of the series)) was -7.02% (inactive).

With `Cc1csc(NC(=O)c2ccc(COC3CCCC3)o2)n1`, the AC50 in assay [2] is 28.3 µM.

As for `Cc1csc(NC(=O)c2ccc(CNc3ccccn3)o2)n1`, in assay [2], the AC50 is 7.55 µM.

`Cc1csc(NC(=O)c2ccc(COc3ccccc3F)o2)n1`: the AC50 in assay [2] is 0.007 µM.

On to `Cc1csc(NC(=O)c2ccc(COc3cccc(F)c3)o2)n1`, for which, in assay [2], the AC50 is 3.25 µM.

Turning to `CC(C)NC(=O)c1ccc(COc2ccccc2)o1`, the activity change, negative = inhibition in assay [1] (at 19.5 µM (top of the series)) was -15.6% (inactive).

Consider `Cc1csc(NC(=O)c2ccc(COC3CCCCC3)o2)n1`, for which the AC50 in assay [2] is 13.6 µM.

On to `CCc1ccc(/C=C/C(=O)NC2=NCCS2)cc1`, for which the AC50 in assay [2] is 2.33 µM.

Turning to `Cc1csc(NC(=O)c2ccoc2COc2ccccc2)n1`, in assay [2], the AC50 is 16.6 µM.

As for `C/C(=C\C(=O)NC1=NCCS1)c1ccc(CC(C)C)cc1`, the activity change, negative = inhibition in assay [1] (at 19.5 µM (top of the series)) is -2.19% (inactive).

Consider `Cc1csc(NC(=O)c2ccc(COc3cccc(S(C)(=O)=O)c3)o2)n1`, for which the activity change, negative = inhibition in assay [1] (at 19.5 µM (top of the series)) is -5.39% (inactive).

Consider `O=C(Nc1nc(C(F)(F)F)cs1)c1ccc(COc2ccccc2)o1`, for which, in assay [2], the AC50 was 13.8 µM.

Consider `Cc1ccc2cc(C(=O)NC3=NCCS3)n(C)c2c1`, for which the activity change, negative = inhibition in assay [1] (at 30 µM (top of the series)) is -5.01% (inactive).

Consider `CC(C)c1ccc(/C=C/C(=O)Nc2nc3ccccc3s2)cc1`, for which the activity change, negative = inhibition in assay [1] (at 19.5 µM (top of the series)) is -8.38% (inactive).

In the case of `Cc1csc(NC(=O)c2coc(COc3ccccc3)c2)n1`, in assay [2], the AC50 was 1.27 µM.

Consider `Cc1csc(NC(=O)c2ccc(CNc3ccccc3)o2)n1`, for which the AC50 in assay [2] was 0.38 µM.

As to `Cc1csc(NC(=O)c2ccc(COCc3ccccc3)o2)n1`, in assay [2], the AC50 is 4.92 µM.

Consider `CC(C)Cc1ccc(/C=C/C(=O)NC2=NCCS2)cc1`, for which, in assay [2], the AC50 is 0.386 µM.

For `COc1ccc(Cl)c(OCc2ccc(C(=O)Nc3nc(C)cs3)o2)c1`, the AC50 in assay [2] is 0.08 µM.

On to `COc1ccc(OC)c2sc(NC(=O)c3ccc(COc4ccccc4)o3)nc12`, for which the activity change, negative = inhibition in assay [1] (at 30 µM (top of the series)) was -5.85% (inactive).

For the compound `Cc1csc(NC(=O)c2ccc(CCc3ccccc3)o2)n1`, the concentration at half-maximal activity (AC50) in assay [2] is 0.794 µM.

Consider `COc1cccc(OCc2ccc(C(=O)Nc3nc(C)cs3)o2)c1`, for which the AC50 in assay [2] is 0.223 µM.

In the case of `CC(C)c1ccc(/C=C/C(=O)Nc2cncs2)cc1`, the AC50 in assay [2] is 6.44 µM.

For `O=C(Nc1nncs1)c1ccc(COc2ccccc2)o1`, the activity change, negative = inhibition in assay [1] (at 19.5 µM (top of the series)) was -0.185% (inactive).

Turning to `N#Cc1ccc(/C=C/C(=O)NC2=NCCS2)cc1`, the AC50 in assay [2] is 24.6 µM.

Turning to `O=C(COc1ccc(Cl)cc1Cl)N/N=C/c1ccc[nH]1`, the AC50 in assay [2] is 3.8 µM.

Consider `Cc1csc(NC(=O)c2ccc(COc3cc(Cl)ccc3Cl)o2)n1`, for which, in assay [2], the AC50 was 0.024 µM.
